Converted amounts (≈) assume the structure as drawn.
System: not listed separately
Assay: Partition coefficient at pH 7.4 by shake-flask method
Format: physicochemical
Settings: octanol/water
Method in brief: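 Octanol-water partition coefficient by shake-flask at pH 7.4, reported with SEM.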

Row | SMILES | logD
1 | NC(=O)c1cc(N(CCCl)CCCl)c([N+](=O)[O-])cc1[N+](=O)[O-] | 1.52

System: V79
Assay: Antiproliferative activity against chinese hamster wild-type V79 NTR-ve cells after 18 hrs
Format: functional, cell-based
Settings: Cricetulus griseus, V79, 18 h

Row | SMILES | IC50
2 | NC(=O)c1cc(N(CCCl)CCCl)c([N+](=O)[O-])cc1[N+](=O)[O-] | 490 µM

System: V79
Assay: Antiproliferative activity against chinese hamster V79 NTRpuro cells after 18 hrs
Format: functional, cell-based
Settings: Cricetulus griseus, V79, 18 h

Row | SMILES | IC50
3 | NC(=O)c1cc(N(CCCl)CCCl)c([N+](=O)[O-])cc1[N+](=O)[O-] | 17 µM

System: V79
Assay: Selectivity ratio of IC50 for V79 NTR-ve cells to IC50 for V79 NTRpuro cells
Format: functional, Cricetulus griseus
Settings: not given

Row | SMILES | Ratio IC50
4 | NC(=O)c1cc(N(CCCl)CCCl)c([N+](=O)[O-])cc1[N+](=O)[O-] | 42

System: EMT6
Assay: Antiproliferative activity against mouse wild type EMT6 NTR-ve cells after 18 hrs
Format: functional, cell-based
Settings: EMT6, 18 h

Row | SMILES | IC50
5 | NC(=O)c1cc(N(CCCl)CCCl)c([N+](=O)[O-])cc1[N+](=O)[O-] | 442 µM

System: EMT6
Assay: Antiproliferative activity against mouse EMT6 NTRpuro cells after 18 hrs
Format: functional, cell-based
Settings: EMT6, 18 h

Row | SMILES | IC50
6 | NC(=O)c1cc(N(CCCl)CCCl)c([N+](=O)[O-])cc1[N+](=O)[O-] | 1.85 µM

System: EMT6
Assay: Selectivity ratio of IC50 for EMT6 NTR-ve cells to IC50 forEMT6 NTRpuro cells
Format: functional, Mus musculus
Settings: not given

Row | SMILES | Ratio IC50
7 | NC(=O)c1cc(N(CCCl)CCCl)c([N+](=O)[O-])cc1[N+](=O)[O-] | 261

System: WiDr
Assay: Antiproliferative activity against human wild type WiDr NTR-ve cells after 18 hrs
Format: functional, cell-based
Settings: not given

Row | SMILES | IC50
8 | NC(=O)c1cc(N(CCCl)CCCl)c([N+](=O)[O-])cc1[N+](=O)[O-] | 703 µM

System: WiDr
Assay: Antiproliferative activity against human WiDr NTRneo cells after 18 hrs
Format: functional, cell-based
Settings: not given

Row | SMILES | IC50
9 | NC(=O)c1cc(N(CCCl)CCCl)c([N+](=O)[O-])cc1[N+](=O)[O-] | 9.5 µM

System: WiDr
Assay: Selectivity ratio of IC50 for WiDr NTR-ve cells to IC50 for WiDr NTRneo cells
Format: functional, Homo sapiens
Settings: not given

Row | SMILES | Ratio IC50
10 | NC(=O)c1cc(N(CCCl)CCCl)c([N+](=O)[O-])cc1[N+](=O)[O-] | 93

System: not listed separately
Assay: Antiproliferative activity against human wild type Skov3 NTR-ve cells after 18 hrs
Format: functional, cell-based
Settings: not given

Row | SMILES | IC50
11 | NC(=O)c1cc(N(CCCl)CCCl)c([N+](=O)[O-])cc1[N+](=O)[O-] | 803 µM

System: V79
Assay: Clonogenic survival of V79 NTRoua cells after 5 hrs by MCL assay
Format: functional, Cricetulus griseus
Settings: not given

Row | SMILES | Activity
12 | NC(=O)c1cc(N(CCCl)CCCl)c([N+](=O)[O-])cc1[N+](=O)[O-] | >1000 µM

System: not listed separately
Assay: Antiproliferative activity against human Skov3 NTRneo cells after 18 hrs
Format: functional, cell-based
Settings: SK-OV-3, 18 h

Row | SMILES | IC50
13 | NC(=O)c1cc(N(CCCl)CCCl)c([N+](=O)[O-])cc1[N+](=O)[O-] | 9.5 µM

System: not listed separately
Assay: Selectivity ratio of IC50 for Skov3 NTR-ve cells to IC50 for Skov3 NTRneo cells
Format: functional, Homo sapiens
Settings: not given

Row | SMILES | Ratio IC50
14 | NC(=O)c1cc(N(CCCl)CCCl)c([N+](=O)[O-])cc1[N+](=O)[O-] | 98

System: V79
Assay: Clonogenic survival of 3% V79 NTRpuro cells in co-cultures with 97% V79 NTRoua after 5 hrs by MCL assay
Format: functional, Cricetulus griseus
Settings: not given
Method in brief: (§1)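 Multicellular layer cocultures of 3% V79-NTRpuro activators and 97% V79oua NTR-ve targets (ouabain-resistant), exposed to prodrug for 5 h. MCLs were then trypsin-dissociated and plated in ouabain or puromycin selective media for clonogenic survival. C10 (10% survival) interpolated for activators and targets; AC/TC ratio derived. Mean with SEM or range over independent experiments.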

Row | SMILES | Activity
15 | NC(=O)c1cc(N(CCCl)CCCl)c([N+](=O)[O-])cc1[N+](=O)[O-] | 98 µM

System: V79
Assay: Clonogenic survival of 97% V79 NTRoua cells in co-cultures with 3% V79 NTRpuro cells after 5 hrs by MCL assay
Format: functional, Cricetulus griseus
Settings: not given
Method in brief: as §1

Row | SMILES | Activity
16 | NC(=O)c1cc(N(CCCl)CCCl)c([N+](=O)[O-])cc1[N+](=O)[O-] | 120 µM

System: not listed separately
Assay: Toxicity in ip dosed CD1 nude mouse in DMA/PEG
Format: organism-based
Settings: in vivo
Method in brief: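 Maximum tolerated dose (MTD) determined in CD-1 nude mice after a single i.p. injection of prodrug, given in the vehicle named in each line.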

Row | SMILES | MTD
17 | NC(=O)c1cc(N(CCCl)CCCl)c([N+](=O)[O-])cc1[N+](=O)[O-] | 200 µmol/kg

System: EMT6
Assay: Antitumor activity against mixed mouse EMT6/EMT6 NTRpuro cells injected in CD1 nude mouse assessed as cell kill at 200 umol/kg, ip in DMA/PEG after 18 hrs
Format: functional
Settings: not given

Row | SMILES | LCK
18 | NC(=O)c1cc(N(CCCl)CCCl)c([N+](=O)[O-])cc1[N+](=O)[O-] | 2.29

System: WiDr
Assay: Antitumor activity against mixed human 10% WiDr NTRneo/ 90% WiDr tumor cells injected in CD1 nude mouse assessed as growth delay at 200 umol/kg, ip in DMA/PEG
Format: functional
Settings: not given
Method in brief: (§2)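 WiDr-NTRneo tumours (100% NTR+ve, or 1:9 NTR+ve:NTR-ve mixtures) in CD-1 nude mice, given a single i.p. dose at MTD. Read-out is median growth delay to 15 mm mean diameter, plus tumours not palpable 100 days after treatment. Aziridine given at 200 µmol/kg as positive control in every experiment.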

Row | SMILES | Activity
19 | NC(=O)c1cc(N(CCCl)CCCl)c([N+](=O)[O-])cc1[N+](=O)[O-] | 11 days

System: WiDr
Assay: Antitumor activity against human 100% WiDr NTRneo tumor cells injected in CD1 nude mouse assessed as growth delay at 200 umol/kg, ip in DMA/PEG
Format: functional
Settings: not given
Method in brief: as §2

Row | SMILES | Activity
20 | NC(=O)c1cc(N(CCCl)CCCl)c([N+](=O)[O-])cc1[N+](=O)[O-] | 29 days

System: not listed separately
Assay: Solubility in alpha MEM
Format: physicochemical
Settings: not given
Method in brief: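 Solubility (mM) in α-MEM with 5% fetal calf serum at ambient temperature, measured by HPLC.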

Row | SMILES | solubility
21 | NC(=O)c1cc(N(CCCl)CCCl)c([N+](=O)[O-])cc1[N+](=O)[O-] | 750 µM (≈ 263 µg/mL)

System: not listed separately
Assay: Stability in alpha MEM at 37 degC after 24 hrs
Format: physicochemical
Settings: read-out: Stability
Method in brief: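 Percent parent compound remaining, by HPLC, after holding in α-MEM with 5% fetal calf serum at 37 °C for 24 h.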

Row | SMILES | remaining at 24 h
22 | NC(=O)c1cc(N(CCCl)CCCl)c([N+](=O)[O-])cc1[N+](=O)[O-] | 99%

Reference: ChEMBL document CHEMBL1142960, “Synthesis and structure-activity relationships for 2,4-dinitrobenzamide-5-mustards as prodrugs for the Escherichia coli nfsB nitroreductase in gene therapy” (J Med Chem, 2007)
